Measurements from ChEMBL document CHEMBL4411336, “2-Aminothiazole Derivatives as Selective Allosteric Modulators of the Protein Kinase CK2. 2. Structure-Based Optimization and Investigation of Effects Specific to the Allosteric Mode of Action” (J Med Chem, 2019).
Activity calls are given as the source filed them. The rule behind the calls is not given here.

Experiments:
786-0 [1] = assay: Growth inhibition of human 786-0 cells at 25 uM after 24 hrs by MTT assay relative to control; format: functional; conditions: 786-0, 24 h, read-out: GI
[2] = molecular target: T1, Casein kinase II subunit alpha (Homo sapiens, UniProt P68400); assay: Inhibition of recombinant human GST-tagged CK2alpha in presence of ATP by radiometric kinase assay
Target sequence in this assay (P68400 whole entry): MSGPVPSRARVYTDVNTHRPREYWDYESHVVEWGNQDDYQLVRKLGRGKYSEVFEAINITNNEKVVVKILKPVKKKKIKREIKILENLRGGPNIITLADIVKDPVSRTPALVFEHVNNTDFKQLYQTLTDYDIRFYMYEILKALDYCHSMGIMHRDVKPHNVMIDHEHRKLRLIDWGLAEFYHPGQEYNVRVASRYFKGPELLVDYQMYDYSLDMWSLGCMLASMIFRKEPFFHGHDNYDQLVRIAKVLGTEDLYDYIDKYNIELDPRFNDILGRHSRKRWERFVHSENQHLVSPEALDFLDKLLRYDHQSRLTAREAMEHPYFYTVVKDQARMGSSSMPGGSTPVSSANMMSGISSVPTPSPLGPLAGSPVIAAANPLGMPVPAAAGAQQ

[3] = molecular target: T1, Casein kinase II subunit alpha; conditions: HeLa, 40 uM
Target sequence in this assay (P68400 whole entry, looked up): as the sequence (P68400 whole entry) above

786-0 [4] = assay: Growth inhibition of human 786-0 cells after 24 hrs by MTT assay; format: functional; conditions: 786-0, 24 h
In short: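 786-O grown in RPMI 1640 with 10% FCS, pen/strep, 37 °C, 5% CO2; assays in medium with 0.1% or 0.5% serum. Cells seeded at 1 × 10^4/well, next day given fresh medium with inhibitor at various concentrations, DMSO (0.25%) control, 24 h. MTT 2 h at 37 °C, SDS/HCl solubilization 4 h, absorbance 570 nm. GI50 by linear interpolation on log[c] scale; at least two independent experiments.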

[5] = molecular target: Activin receptor type-1 (Homo sapiens) (UniProt Q04771); assay: Inhibition of recombinant human catalytic GST-tagged ACVR1 expressed in baculovirus expression system assessed as reduction in enzyme activity at 5 uM in presence of ATP relative to control
[6] = Growth inhibition of human RPTEC cells after 24 hrs by MTT assay; format: cell-based
[7] = molecular target: Glycogen synthase kinase-3 beta (Homo sapiens) (UniProt P49841); assay: Inhibition of recombinant full length human His-tagged GSK3beta expressed in baculovirus expression system assessed as reduction in enzyme activity at 5 uM in presence of ATP relative to control
786-0 [8] = assay: cells; conditions: Homo sapiens, 786-0, 24 h
[9] = molecular target: Dual specificity protein kinase CLK1 (Homo sapiens) (UniProt P49759); conditions: 5 uM
[10] = molecular target: Cyclin-dependent kinase 1/cyclin B1 (Homo sapiens) (UniProt P06493+P14635); conditions: 5 uM
[11] = molecular target: Serine/threonine-protein kinase pim-1 (Homo sapiens) (UniProt P11309); assay: Inhibition of recombinant full length human His-tagged PIM1 expressed in baculovirus expression system assessed as reduction in enzyme activity at 5 uM in presence of ATP relative to control
Homo sapiens = species on record: Homo sapiens; assay: Inhibition of human PI3K assessed as reduction in enzyme activity at 5 uM in presence of ATP relative to control
NCI-H1299 = assay: Growth inhibition of human H1299 cells after 24 hrs by MTT assay; format: functional; conditions: NCI-H1299, 24 h
[12] = molecular target: Tyrosine-protein kinase ABL1 (Homo sapiens) (UniProt P00519); conditions: 5 uM
DU-145 = assay: Growth inhibition of human DU145 cells after 24 hrs by MTT assay; format: functional; conditions: DU-145, 24 h
[13] = molecular target: Dual specificity protein kinase CLK4 (Homo sapiens) (UniProt Q9HAZ1); assay: Inhibition of recombinant full length human GST-tagged CLK4 expressed in baculovirus expression system assessed as reduction in enzyme activity at 5 uM in presence of ATP relative to control
[14] = molecular target: Receptor tyrosine-protein kinase erbB-2 (Homo sapiens) (UniProt P04626); assay: Inhibition of human His-tagged ERBB2 expressed in baculovirus expression system assessed as reduction in enzyme activity at 5 uM in presence of ATP relative to control; design: scale not given: the % may be the effect or the level left
[15] = molecular target: Dual specificity protein kinase CLK2 (Homo sapiens) (UniProt P49760); conditions: 5 uM
[16] = molecular target: Aurora kinase B (Homo sapiens) (UniProt Q96GD4); assay: Inhibition of recombinant full length human His-tagged AURKB expressed in baculovirus expression system assessed as reduction in enzyme activity at 5 uM in presence of ATP relative to control
[17] = molecular target: Epidermal growth factor receptor (Homo sapiens) (UniProt P00533); assay: Inhibition of human EGFR assessed as reduction in enzyme activity at 5 uM in presence of ATP relative to control; design: scale not given: the % may be the effect or the level left
786-0 [18] = assay: cells; conditions: Homo sapiens, 786-0, 24 h; remark: listed apart in the source
[19] = Growth inhibition of human MCF10A cells after 24 hrs by MTT assay; format: cell-based, MCF-10A
[20] = molecular target: Serine/threonine-protein kinase Chk2 (Homo sapiens) (UniProt O96017); conditions: 5 uM
[21] = molecular target: Serine/threonine-protein kinase pim-1 (Homo sapiens) (UniProt P11309); assay: Inhibition of human PIM1 assessed as reduction in enzyme activity at 5 uM in presence of ATP relative to control; design: scale not given: the % may be the effect or the level left
U138-MG = assay: Growth inhibition of human U138MG cells after 24 hrs by MTT assay; format: functional
[22] = molecular target: Casein kinase I isoform gamma-1 (Homo sapiens) (UniProt Q9HCP0); assay: Inhibition of recombinant full length human GST-tagged CK1gamma1 expressed in baculovirus expression system assessed as reduction in enzyme activity at 5 uM in presence of ATP relative to control
PC-3 = assay: Growth inhibition of human PC3 cells after 24 hrs by MTT assay; format: functional; conditions: PC-3, 24 h

Chain of Serine/threonine-protein kinase pim-1 (Homo sapiens) (P11309 whole entry, looked up): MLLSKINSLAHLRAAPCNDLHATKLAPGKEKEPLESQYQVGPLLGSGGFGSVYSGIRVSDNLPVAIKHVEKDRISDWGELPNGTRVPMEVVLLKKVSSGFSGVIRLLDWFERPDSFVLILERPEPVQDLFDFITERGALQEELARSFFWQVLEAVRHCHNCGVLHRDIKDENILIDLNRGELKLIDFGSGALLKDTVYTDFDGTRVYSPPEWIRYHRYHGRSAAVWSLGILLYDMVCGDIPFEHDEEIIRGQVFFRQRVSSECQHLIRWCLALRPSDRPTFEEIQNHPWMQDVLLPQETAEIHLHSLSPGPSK
Chain of Dual specificity protein kinase CLK4 (Homo sapiens) (Q9HAZ1 whole entry, looked up): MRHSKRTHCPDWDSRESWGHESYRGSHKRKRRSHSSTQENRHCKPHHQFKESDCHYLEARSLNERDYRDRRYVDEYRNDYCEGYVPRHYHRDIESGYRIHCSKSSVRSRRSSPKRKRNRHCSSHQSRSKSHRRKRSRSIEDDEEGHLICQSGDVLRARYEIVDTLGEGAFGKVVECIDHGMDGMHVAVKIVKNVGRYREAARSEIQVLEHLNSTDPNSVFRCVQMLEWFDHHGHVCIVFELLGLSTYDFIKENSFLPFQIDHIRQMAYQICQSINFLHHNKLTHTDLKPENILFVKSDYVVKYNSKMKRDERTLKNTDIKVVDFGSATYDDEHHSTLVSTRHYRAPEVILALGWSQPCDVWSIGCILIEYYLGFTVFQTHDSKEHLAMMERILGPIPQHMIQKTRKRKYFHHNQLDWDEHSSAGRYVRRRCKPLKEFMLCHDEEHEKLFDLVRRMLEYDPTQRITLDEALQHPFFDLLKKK
Chain of Cyclin-dependent kinase 1/cyclin B1 (Homo sapiens) (P06493 whole entry, looked up): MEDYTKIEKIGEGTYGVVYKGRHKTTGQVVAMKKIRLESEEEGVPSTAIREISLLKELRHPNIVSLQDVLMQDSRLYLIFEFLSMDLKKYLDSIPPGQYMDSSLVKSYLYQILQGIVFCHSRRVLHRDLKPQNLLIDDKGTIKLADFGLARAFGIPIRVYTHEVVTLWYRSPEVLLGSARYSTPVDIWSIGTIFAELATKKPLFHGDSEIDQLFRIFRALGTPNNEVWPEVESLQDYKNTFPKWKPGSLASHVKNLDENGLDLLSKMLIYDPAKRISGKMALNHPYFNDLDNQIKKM
Chain of Cyclin-dependent kinase 1/cyclin B1 (Homo sapiens) (P14635 whole entry, looked up): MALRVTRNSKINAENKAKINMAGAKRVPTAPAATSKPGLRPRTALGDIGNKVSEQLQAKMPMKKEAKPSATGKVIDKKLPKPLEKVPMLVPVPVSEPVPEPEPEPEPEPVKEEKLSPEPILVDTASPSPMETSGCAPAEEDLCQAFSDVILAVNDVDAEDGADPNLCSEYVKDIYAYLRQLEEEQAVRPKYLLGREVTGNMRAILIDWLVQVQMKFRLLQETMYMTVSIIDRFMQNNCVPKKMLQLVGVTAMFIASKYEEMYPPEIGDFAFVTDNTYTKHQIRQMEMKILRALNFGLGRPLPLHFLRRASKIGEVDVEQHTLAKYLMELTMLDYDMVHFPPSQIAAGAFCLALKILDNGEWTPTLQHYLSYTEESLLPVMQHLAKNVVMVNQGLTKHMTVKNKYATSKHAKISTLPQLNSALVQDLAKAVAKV
Chain of Activin receptor type-1 (Homo sapiens) (Q04771 whole entry): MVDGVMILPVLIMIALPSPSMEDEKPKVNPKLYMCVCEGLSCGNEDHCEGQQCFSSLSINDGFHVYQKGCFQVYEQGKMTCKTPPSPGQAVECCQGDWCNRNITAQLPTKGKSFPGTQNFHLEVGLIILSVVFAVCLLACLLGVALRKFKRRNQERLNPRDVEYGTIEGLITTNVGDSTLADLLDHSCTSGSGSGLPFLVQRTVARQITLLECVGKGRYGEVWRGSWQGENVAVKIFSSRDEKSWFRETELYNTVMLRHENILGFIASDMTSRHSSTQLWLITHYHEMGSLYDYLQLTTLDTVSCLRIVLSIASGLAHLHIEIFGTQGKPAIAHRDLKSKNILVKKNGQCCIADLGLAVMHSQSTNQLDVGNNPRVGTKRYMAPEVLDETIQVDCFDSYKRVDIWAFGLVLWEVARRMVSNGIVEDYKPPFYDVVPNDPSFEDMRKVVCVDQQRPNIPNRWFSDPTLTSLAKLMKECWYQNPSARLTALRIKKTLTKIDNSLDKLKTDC
Chain of Dual specificity protein kinase CLK1 (Homo sapiens) (P49759 whole entry, looked up): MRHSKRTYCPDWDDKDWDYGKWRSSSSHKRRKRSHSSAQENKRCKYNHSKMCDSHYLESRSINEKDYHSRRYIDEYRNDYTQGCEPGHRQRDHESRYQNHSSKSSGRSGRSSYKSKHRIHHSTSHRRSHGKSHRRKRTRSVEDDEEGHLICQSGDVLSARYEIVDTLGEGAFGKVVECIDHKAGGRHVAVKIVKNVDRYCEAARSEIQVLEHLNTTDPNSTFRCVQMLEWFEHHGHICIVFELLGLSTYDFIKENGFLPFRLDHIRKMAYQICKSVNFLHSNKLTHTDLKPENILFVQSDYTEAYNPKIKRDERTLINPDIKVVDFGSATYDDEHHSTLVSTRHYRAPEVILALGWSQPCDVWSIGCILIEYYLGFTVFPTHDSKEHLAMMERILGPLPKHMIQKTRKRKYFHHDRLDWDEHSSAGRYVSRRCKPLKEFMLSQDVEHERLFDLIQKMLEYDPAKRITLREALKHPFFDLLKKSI
Chain of Glycogen synthase kinase-3 beta (Homo sapiens) (P49841 whole entry, looked up): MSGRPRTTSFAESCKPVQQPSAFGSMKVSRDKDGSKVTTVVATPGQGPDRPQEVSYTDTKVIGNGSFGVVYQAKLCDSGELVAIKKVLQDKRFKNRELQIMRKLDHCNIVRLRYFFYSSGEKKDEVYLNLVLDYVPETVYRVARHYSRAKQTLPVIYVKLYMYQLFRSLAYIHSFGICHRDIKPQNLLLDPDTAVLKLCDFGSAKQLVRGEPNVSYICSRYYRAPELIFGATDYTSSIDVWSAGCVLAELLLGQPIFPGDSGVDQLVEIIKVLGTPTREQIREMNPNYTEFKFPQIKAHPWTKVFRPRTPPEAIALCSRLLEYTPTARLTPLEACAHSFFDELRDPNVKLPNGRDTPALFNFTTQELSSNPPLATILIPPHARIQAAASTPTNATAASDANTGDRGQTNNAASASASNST
Chain of Receptor tyrosine-protein kinase erbB-2 (Homo sapiens) (P04626 whole entry): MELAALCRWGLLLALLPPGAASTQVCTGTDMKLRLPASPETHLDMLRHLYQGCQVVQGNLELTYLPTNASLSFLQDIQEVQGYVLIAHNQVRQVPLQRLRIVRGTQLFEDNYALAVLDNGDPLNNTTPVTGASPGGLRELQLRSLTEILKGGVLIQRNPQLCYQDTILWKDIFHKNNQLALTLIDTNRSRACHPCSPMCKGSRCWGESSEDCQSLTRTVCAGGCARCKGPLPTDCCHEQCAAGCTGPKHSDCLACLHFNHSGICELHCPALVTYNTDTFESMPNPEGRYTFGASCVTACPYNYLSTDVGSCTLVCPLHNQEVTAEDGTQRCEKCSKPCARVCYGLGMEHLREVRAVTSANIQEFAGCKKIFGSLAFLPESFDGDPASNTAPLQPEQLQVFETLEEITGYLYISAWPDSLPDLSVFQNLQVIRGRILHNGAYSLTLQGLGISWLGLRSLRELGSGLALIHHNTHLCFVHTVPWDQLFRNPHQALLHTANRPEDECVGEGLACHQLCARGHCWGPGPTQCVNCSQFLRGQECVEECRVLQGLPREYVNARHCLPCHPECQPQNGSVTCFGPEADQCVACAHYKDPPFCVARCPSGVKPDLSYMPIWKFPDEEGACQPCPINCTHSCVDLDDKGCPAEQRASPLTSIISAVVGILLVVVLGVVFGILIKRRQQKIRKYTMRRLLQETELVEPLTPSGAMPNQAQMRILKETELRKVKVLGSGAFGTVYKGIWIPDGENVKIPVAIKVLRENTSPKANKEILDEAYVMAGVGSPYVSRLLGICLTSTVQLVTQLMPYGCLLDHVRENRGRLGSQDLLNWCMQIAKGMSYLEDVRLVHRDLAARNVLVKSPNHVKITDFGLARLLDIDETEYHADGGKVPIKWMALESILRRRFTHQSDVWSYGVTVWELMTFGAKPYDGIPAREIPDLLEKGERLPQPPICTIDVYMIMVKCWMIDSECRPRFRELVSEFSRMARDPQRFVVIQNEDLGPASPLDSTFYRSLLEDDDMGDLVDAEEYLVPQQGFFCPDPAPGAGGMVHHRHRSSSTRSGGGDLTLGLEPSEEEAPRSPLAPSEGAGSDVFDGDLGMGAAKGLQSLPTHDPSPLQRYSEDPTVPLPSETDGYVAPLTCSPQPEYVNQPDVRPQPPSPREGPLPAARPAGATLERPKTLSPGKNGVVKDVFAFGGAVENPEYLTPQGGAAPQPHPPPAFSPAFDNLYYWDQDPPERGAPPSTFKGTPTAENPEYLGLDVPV
Chain of Aurora kinase B (Homo sapiens) (Q96GD4 whole entry): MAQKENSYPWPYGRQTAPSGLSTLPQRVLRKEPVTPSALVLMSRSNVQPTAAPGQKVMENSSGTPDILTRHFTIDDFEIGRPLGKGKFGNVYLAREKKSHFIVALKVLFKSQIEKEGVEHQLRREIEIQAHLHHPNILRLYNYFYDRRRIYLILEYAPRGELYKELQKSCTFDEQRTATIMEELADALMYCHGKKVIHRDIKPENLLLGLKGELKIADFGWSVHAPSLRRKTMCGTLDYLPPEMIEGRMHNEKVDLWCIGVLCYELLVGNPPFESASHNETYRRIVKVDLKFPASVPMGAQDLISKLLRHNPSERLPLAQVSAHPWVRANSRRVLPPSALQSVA

CS(=O)(=O)NC(=O)c1ccc(Nc2nc(-c3ccc4ccccc4c3)cs2)cc1
inhibition of growth at 25 µM (786-0 [1]): 23%

N#Cc1ccc(Nc2nc(-c3ccc4ccccc4c3)cs2)cc1
IC50 [2]: > 50 µM

CC(=O)OCOC(=O)c1ccc(Nc2nc(-c3cccc([N+](=O)[O-])c3)cs2)cc1
inhibition of growth at 25 µM (786-0 [1]): 42%

O=C(O)Cc1ccc(Nc2nc(-c3cccc([N+](=O)[O-])c3)cs2)cc1
IC50 [2]: > 50 µM

COC(=O)c1ccc(Nc2nc(-c3cccc([N+](=O)[O-])c3)cs2)cc1
IC50 [2]: > 25 µM

O=C(O)c1ccc(Nc2nc(-c3cccc(Br)c3)cs2)cc1
inhibition [3]: Active | GI50 (786-0 [4]): 25 µM

O=C(O)c1ccc(Nc2nc(-c3ccc4ccccc4c3)cs2)cc1O
inhibition [5]: 0% | inhibition of growth at 25 µM (786-0 [1]): 87% | GI50 at 24 h [6]: 27 µM | inhibition [7]: 41% | EC50 (786-0 [8]): 4.6 µM | inhibition [9]: 20 to 30% | inhibition [10]: 20 to 30% | inhibition [11]: 60% | inhibition (Homo sapiens): 53% | GI50 (NCI-H1299): 9 µM | inhibition [12]: 20 to 30% | GI50 (DU-145): 20 µM | inhibition [13]: 23% | GI50 (786-0 [4]): 5 µM | Activity [14]: 70% | inhibition [15]: 20 to 30% | inhibition [16]: 62% | Activity [17]: 21% | EC50 (786-0 [18]): 4.9 µM | GI50 at 24 h [19]: 10 µM | inhibition [20]: 20 to 30% | Activity [21]: 60% | GI50 (U138-MG): 13 µM | inhibition [22]: 32% | GI50 (PC-3): 7 µM

Cc1ccc(S(=O)(=O)NC(=O)c2ccc(Nc3nc(-c4ccc5ccccc5c4)cs3)cc2)cc1
inhibition of growth at 25 µM (786-0 [1]): 87%

O=C(O)c1ccc(Nc2nc(-c3ccc(O)cc3O)cs2)cc1
IC50 [2]: 7 µM

CC(=O)OCOC(=O)c1ccc(Nc2nc(-c3ccsc3)cs2)cc1
inhibition of growth at 25 µM (786-0 [1]): 48%

c1ccc(Nc2nc(-c3ccc4ccccc4c3)cs2)cc1
IC50 [2]: > 50 µM

CC(=O)OCOC(=O)c1ccc(Nc2nc(-c3ccc4ccccc4c3)cs2)cc1
inhibition of growth at 25 µM (786-0 [1]): 45%

CC(C)(C)c1csc(Nc2ccc(C(=O)O)cc2)n1
IC50 [2]: > 50 µM

O=[N+]([O-])c1cccc(-c2csc(Nc3ccccc3)n2)c1
IC50 [2]: > 25 µM
